Measurements collected from several papers.
Compare with care: the assays were run in different laboratories.
Target: Cyclin-dependent kinase 11A (CDK11A, Homo sapiens, UniProt Q9UQ88)
Effect on: binding
Sequence (Q9UQ88 1-783, as in one of the studies): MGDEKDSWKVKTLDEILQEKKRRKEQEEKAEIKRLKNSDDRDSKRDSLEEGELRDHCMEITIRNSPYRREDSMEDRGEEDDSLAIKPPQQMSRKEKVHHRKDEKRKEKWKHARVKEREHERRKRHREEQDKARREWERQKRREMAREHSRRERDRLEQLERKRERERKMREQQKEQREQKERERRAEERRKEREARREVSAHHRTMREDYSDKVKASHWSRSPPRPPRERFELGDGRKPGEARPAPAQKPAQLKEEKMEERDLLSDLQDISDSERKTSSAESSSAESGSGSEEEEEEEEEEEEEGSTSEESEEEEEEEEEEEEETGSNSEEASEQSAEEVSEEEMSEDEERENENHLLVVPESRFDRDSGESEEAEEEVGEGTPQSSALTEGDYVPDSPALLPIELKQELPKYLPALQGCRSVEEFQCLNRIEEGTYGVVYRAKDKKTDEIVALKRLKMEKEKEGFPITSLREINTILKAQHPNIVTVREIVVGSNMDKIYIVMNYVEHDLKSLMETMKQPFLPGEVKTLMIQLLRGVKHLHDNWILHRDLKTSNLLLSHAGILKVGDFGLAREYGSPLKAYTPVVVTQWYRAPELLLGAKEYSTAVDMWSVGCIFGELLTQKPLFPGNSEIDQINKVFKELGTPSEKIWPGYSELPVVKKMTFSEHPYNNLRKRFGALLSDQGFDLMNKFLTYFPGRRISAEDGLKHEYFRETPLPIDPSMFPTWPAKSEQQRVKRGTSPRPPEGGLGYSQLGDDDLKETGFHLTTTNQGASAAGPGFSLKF

`CCN1CCN(Cc2ccc(C(=O)Nc3ccc(C)c(Oc4ccc5c(c4)CC(=O)N5)c3)cc2C(F)(F)F)CC1` has a remaining binding of 100% (competition with immobilised ligand; 1 µM).
`Cn1cc(Cl)c2c(Oc3c(F)cc(Nc4cc(Cl)nc(N)n4)cc3F)ccnc21` gave a remaining binding of 100% (competition with immobilised ligand; 0.1 µM).
The remaining binding of `O=C(c1ccc(Nc2ncc(Cl)c(-c3ccc(Cl)s3)n2)cc1)N1CCC(N2CCCC2)CC1` is reported as 39% (competition with immobilised ligand; 1 µM).
The remaining binding of `CNC(=O)Nc1ccc2c(c1)[C@@]1(CC2)OC(=O)N(CC(=O)N(Cc2ccc(F)cc2)[C@@H](C)C(F)(F)F)C1=O` is reported as 94% (competition with immobilised ligand; 1 µM).
`COc1cnc(Nc2cccc(S(N)(=O)=O)c2)nc1N1CCN(c2ccccc2)C(=O)C1` gave a remaining binding of 100% (competition with immobilised ligand; 1 µM).
`O=C(NCCCN1CCOCC1)c1ccc(Nc2ncc(Cl)c(-c3ccc(Cl)s3)n2)cc1` has a remaining binding of 23% (competition with immobilised ligand; 1 µM).
With `CC(=O)N1CCC(c2ccc(C(=O)NC3=NCCN3)cc2C(F)(F)F)CC1` the remaining binding was 100% (competition with immobilised ligand; 1 µM).
For `COc1cnc(Nc2cccc(S(N)(=O)=O)c2)nc1N1CCN(c2ccccc2)CC1`, the remaining binding was 93% (competition with immobilised ligand; 1 µM).
The remaining binding of `O=C(NCC1CCOCC1)c1n[nH]cc1NC(=O)c1c(F)cccc1F` is reported as 91% (competition with immobilised ligand; 1 µM).
`CC1CCCN1c1nccc(-c2cnn3ncccc23)n1` (stereo not drawn) has a remaining binding of 100% (1 µM).
`CSc1cccnc1N1CCN(Cc2nc3ccccc3[nH]2)CC1` has a remaining binding of 100% (competition with immobilised ligand; 1 µM).
`C[C@H]1CCN(c2nccc(-c3cnn4ncccc34)n2)C1` gave a remaining binding of 81% (1 µM).
With `CCC(=O)N[C@@H]1CC[C@H](C(=O)N(C)c2ccc(-c3nc4ccccc4o3)cc2)C1` the remaining binding was 100% (competition with immobilised ligand; 1 µM).
The remaining binding of `CN(C)c1nccc(-c2cnc3ncccn23)n1` is reported as 100% (1 µM).
For `O=C(NCCCN1CCOCC1)c1ccc(Nc2nccc(-c3cc4ccccc4s3)n2)cc1`, the remaining binding was 56% (competition with immobilised ligand; 1 µM).
`Cc1cnn2ncc(-c3ccnc(N(C)C)n3)c2c1` has a remaining binding of 100% (1 µM).
For `c1cncc(-c2cccc(Nc3nccc(NC4CCCCC4)n3)c2)c1`, the remaining binding was 98% (competition with immobilised ligand; 10 µM).
`N[C@@H]1CCN(c2nccc(-c3cnn4ncccc34)n2)C1` has a remaining binding of 98% (1 µM).
The remaining binding of `C=CC(=O)N1CCC(C(=O)NCC(=O)N2CCN(c3nc(-c4cnc(N)nc4C(F)F)nc(N4CCOCC4)n3)CC2)CC1` is reported as 97% (competition with immobilised ligand; 1 µM).
`CN(C)c1ncc(F)c(-c2cnn3ncccc23)n1` has a remaining binding of 97% (1 µM).
With `O=C(NCc1ncc(C(F)(F)F)cc1Cl)c1ccc2c(c1)C1(CCS(=O)(=O)CC1)[C@@H](C1CC1)N2S(=O)(=O)c1ccc(F)cc1` the remaining binding was 100% (competition with immobilised ligand; 1 µM).
